According to ChEMBL document CHEMBL4229396, “Synthesis, structure and bioactivity of primary sulfamate-containing natural products” (Bioorg Med Chem Lett, 2018):
≈ marks a conversion by molar mass, not a printed value.

Experiments:
Carbonic anhydrase 9 = Carbonic anhydrase 9 (Homo sapiens, UniProt Q16790); experiment: Inhibition of recombinant human CA9 expressed in Escherichia coli assessed as reduction in CO2 hydration by stopped flow assay
Method in brief: (§1)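 Stopped-flow assay following the CA-catalysed hydration of CO2 (the physiological reaction); Ki values from three determinations, errors within ±5% of the reported value.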

Acinetobacter baumannii = experiment: Antibacterial activity against Acinetobacter baumannii ATCC 19606 at 20 uM relative to control; format: functional, ATCC 19606 = CIP 70.34 = JCM 6841
Method in brief: (§2)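 Screened by CO-ADD at a single concentration of 20 µM; growth inhibition above 50% at this concentration was classed as a hit. Strains and sources are given in Supplementary Information.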

Carbonic anhydrase 4 = Carbonic anhydrase 4 (Homo sapiens, UniProt P22748); experiment: Inhibition of recombinant human CA4 expressed in Escherichia coli assessed as reduction in CO2 hydration by stopped flow assay; method in brief: as §1
Chain of Carbonic anhydrase 4 (P22748 whole entry): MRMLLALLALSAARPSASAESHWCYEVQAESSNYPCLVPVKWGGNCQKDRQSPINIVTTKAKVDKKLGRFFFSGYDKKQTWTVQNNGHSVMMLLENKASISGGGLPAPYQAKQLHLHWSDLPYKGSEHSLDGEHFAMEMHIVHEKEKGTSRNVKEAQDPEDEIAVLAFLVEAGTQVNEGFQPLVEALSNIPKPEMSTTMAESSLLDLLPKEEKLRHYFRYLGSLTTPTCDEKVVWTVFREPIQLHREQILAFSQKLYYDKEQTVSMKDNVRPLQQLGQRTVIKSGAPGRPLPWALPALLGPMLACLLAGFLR

[1] = Cytotoxicity against HEK293 cells; format: cell-based; details: human
Pseudomonas aeruginosa = experiment: Antibacterial activity against Pseudomonas aeruginosa ATCC 27853 at 20 uM relative to control; format: functional; method in brief: as §2
Candida albicans = experiment: Antifungal activity against Candida albicans ATCC 90028 at 20 uM by resazurin dye based assay relative to control; format: functional; method in brief: as §2
Staphylococcus aureus [2] = experiment: Antibacterial activity against Staphylococcus aureus ATCC 43300 at 20 uM relative to control; format: functional; method in brief: as §2
Carbonic anhydrase 1 = Carbonic anhydrase 1 (Homo sapiens, UniProt P00915); experiment: Inhibition of recombinant human CA1 expressed in Escherichia coli assessed as reduction in CO2 hydration by stopped flow assay; method in brief: as §1
Chain of Carbonic anhydrase 1 (P00915 whole entry): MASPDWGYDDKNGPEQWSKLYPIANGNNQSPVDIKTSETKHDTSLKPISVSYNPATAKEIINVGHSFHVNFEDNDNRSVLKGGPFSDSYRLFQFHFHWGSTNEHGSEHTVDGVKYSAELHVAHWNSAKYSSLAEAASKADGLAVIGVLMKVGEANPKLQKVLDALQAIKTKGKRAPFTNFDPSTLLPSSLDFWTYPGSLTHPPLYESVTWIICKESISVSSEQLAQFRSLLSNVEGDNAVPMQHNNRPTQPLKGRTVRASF

Staphylococcus aureus [3] = experiment: Antibacterial activity against Staphylococcus aureus ATCC 43300; format: functional
Cryptococcus neoformans = experiment: Antifungal activity against Cryptococcus neoformans var. grubii H99 ATCC 208821 at 20 uM by resazurin dye based assay relative to control; format: functional; method in brief: as §2
Carbonic anhydrase 2 = Carbonic anhydrase 2 (Homo sapiens, UniProt P00918); experiment: Inhibition of recombinant human CA2 expressed in Escherichia coli assessed as reduction in CO2 hydration by stopped flow assay; method in brief: as §1
Escherichia coli [4] = experiment: Antibacterial activity against Escherichia coli ATCC 25922; format: functional
Escherichia coli [5] = experiment: Antibacterial activity against Escherichia coli ATCC 25922 at 20 uM relative to control; format: functional; method in brief: as §2
Klebsiella pneumoniae = experiment: Antibacterial activity against Klebsiella pneumoniae ATCC 700603 at 20 uM relative to control; format: functional; method in brief: as §2

| Compound | Ki (Carbonic anhydrase 9) [nM] | Activity (Acinetobacter baumannii) | Ki (Carbonic anhydrase 4) [nM] | CC50 [1] [nM] | Activity (Pseudomonas aeruginosa) | Activity (Candida albicans) | Activity (Staphylococcus aureus [2]) | Ki (Carbonic anhydrase 1) [µM] | MIC (Staphylococcus aureus [3]) [µM] | Activity (Cryptococcus neoformans) | Ki (Carbonic anhydrase 2) [nM] | MIC (Escherichia coli [4]) [µM] | Activity (Escherichia coli [5]) | Activity (Klebsiella pneumoniae) |
| --- | --- | --- | --- | --- | --- | --- | --- | --- | --- | --- | --- | --- | --- | --- |
| Nc1ncnc2c1ncn2[C@@H]1O[C@H](COS(N)(=O)=O)[C@@H](O)[C@H]1O | 3100 | <=50% | 4450 | 800 | <=50% | <=50% | >50% | 6.35 | 10 (≈ 3.46 µg/mL) | <=50% | 3410 | > 20 | <=50% | <=50% |
| Nc1nc(Cl)nc2c1ncn2[C@@H]1O[C@H](COS(N)(=O)=O)[C@@H](O)[C@H]1O | 143 | <=50% | 234 | < 150 | <=50% | <=50% | <=50% | 0.167 | > 20 | <=50% | 65.2 | 5 (≈ 1.9 µg/mL) | >50% | <=50% |
